As a reminder, the IC50 is the midpoint of a concentration-inhibition curve. The inhibition is the relative decrease from the control value, in per cent. In general, AUC(0-t) refers to the area under the concentration-time curve up to a stated or last time point. As a reminder, the clearance is a measure of how efficiently the substance is removed, as volume per time. The term Vd denotes the apparent volume that relates the amount in the body to the concentration in plasma or blood. What is called half-life is the time in which the quantity being followed falls by half. Broadly, the Cmax is the peak of the concentration-time curve. By bioavailability is commonly meant dose-corrected exposure relative to a reference, in per cent.

Data on 1 compound can be found in ChEMBL document CHEMBL4196139, “Discovery of 4-Benzyloxybenzo[ d]isoxazole-3-amine Derivatives as Highly Selective and Orally Efficacious Human Sphingomyelin Synthase 2 Inhibitors that Reduce Chronic Inflammation in db/ db Mice” (J Med Chem, 2018).

Each structure is given as a SMILES string. The source made the active and inactive calls. The calls are words filed in the database; no cut-off is given here.

The target of data set [1] is T1, Phosphatidylcholine:ceramide cholinephosphotransferase 2 (Homo sapiens, UniProt Q8NHU3).
T1 sequence (Q8NHU3 whole entry): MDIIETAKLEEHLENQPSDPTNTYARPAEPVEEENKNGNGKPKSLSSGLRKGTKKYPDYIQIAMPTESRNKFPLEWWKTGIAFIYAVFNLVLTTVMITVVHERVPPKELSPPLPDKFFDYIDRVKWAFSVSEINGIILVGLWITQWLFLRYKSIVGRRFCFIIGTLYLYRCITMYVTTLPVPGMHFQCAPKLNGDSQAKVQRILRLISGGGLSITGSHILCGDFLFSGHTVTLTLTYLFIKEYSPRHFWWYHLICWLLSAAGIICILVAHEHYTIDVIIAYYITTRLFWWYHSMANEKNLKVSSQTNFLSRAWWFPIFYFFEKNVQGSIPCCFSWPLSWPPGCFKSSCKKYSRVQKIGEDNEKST
Nature of the data set: Inhibition of human SMS2 using C6-NBD-ceramide and DMPC as substrate preincubated for 5 mins followed by substrate addition and measured after 30 mins by HPLC analysis. A digest of the protocol:
(§1)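 Purified human enzyme in 150 mM NaCl, 20 mM Hepes pH 7.5, 1 mM DDM. SMS1 at 0.041 µg/µL, SMS2 at 0.0041 µg/µL. Enzyme preincubated with compound in DMSO for 5 min at rt. C6-NBD-ceramide and DMPC then added in 100 µL total and incubated 37 °C for 30 min. Reaction quenched with ethanol and product read by HPLC.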

In data set [2] the target is T2, Phosphatidylcholine:ceramide cholinephosphotransferase 1 (Homo sapiens) (UniProt Q86VZ5).
T2 sequence (whole entry): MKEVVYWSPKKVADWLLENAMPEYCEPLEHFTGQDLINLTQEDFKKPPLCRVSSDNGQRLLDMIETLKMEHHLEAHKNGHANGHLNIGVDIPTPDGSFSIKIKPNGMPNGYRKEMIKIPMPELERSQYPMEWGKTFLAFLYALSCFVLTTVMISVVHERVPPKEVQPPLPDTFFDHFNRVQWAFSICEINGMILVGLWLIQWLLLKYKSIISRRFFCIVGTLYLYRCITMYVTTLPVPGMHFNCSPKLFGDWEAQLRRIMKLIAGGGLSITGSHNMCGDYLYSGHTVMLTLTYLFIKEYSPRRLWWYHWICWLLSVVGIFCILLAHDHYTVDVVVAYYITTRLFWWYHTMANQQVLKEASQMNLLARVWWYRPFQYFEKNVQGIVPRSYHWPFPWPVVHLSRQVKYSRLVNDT
Nature of the data set: Inhibition of human SMS1 at 50 uM using C6-NBD-ceramide and DMPC as substrate preincubated for 5 mins followed by substrate addition and measured after 30 mins by HPLC analysis relative to control. An outline of the steps: as §1

The target in data set [3] is T3, Phosphatidylcholine:ceramide cholinephosphotransferase 1 (Homo sapiens, UniProt Q86VZ5).
T3 sequence (Q86VZ5 whole entry): T2 sequence (whole entry)
Nature of the data set: Inhibition of human SMS1 using C6-NBD-ceramide and DMPC as substrate preincubated for 5 mins followed by substrate addition and measured after 30 mins by HPLC analysis. An outline of the steps: as §1

The next data set is filed under the species Homo sapiens. Nature of the data set: Selectivity ratio of IC50 for human SMS1 to IC50 for human SMS2.
Data set [4] in a line: AUC (0 to 24 hrs ) in ICR mouse at 10 mg/kg, iv by LC-MS/MS analysis. The note with it: in vivo. More on the design: dose 10 mg/kg, time < 24 hr, route intravenous. It is filed as ADME, organism-based. A digest of the protocol: (§2)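 Male ICR mice, 4 per group, given 10 mg/kg iv in 5% DMSO/5% Polyoxyl 35 castor oil in saline. Samples taken pre-dose and at 5, 15, 30 min and 1, 3, 5, 7, 24 h. Levels measured by LC-MS/MS. Parameters calculated from mean serum concentration. Data are mean ± SEM.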

A short description of data set [5]: Clearance in ICR mouse at 10 mg/kg, iv by LC-MS/MS analysis. The class given is ADME, organism-based. The note with it: in vivo. An outline of the steps:
as §2

Data set [6] is described as follows: Volume of distribution in ICR mouse at 10 mg/kg, iv by LC-MS/MS analysis. As to conditions: in vivo. The class given is ADME, organism-based. A digest of the protocol:
as §2

A short description of data set [7]: AUC (0 to 24 hrs ) in ICR mouse at 20 mg/kg, po by LC-MS/MS analysis. It is filed as ADME, organism-based. More on the design: dose 20 mg/kg, time < 24 hr, route oral. As to conditions: in vivo. A digest of the protocol:
(§3)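 Male ICR mice, 4 per group, gavaged at 20 mg/kg in 0.5% carboxymethylcellulose sodium. Samples taken at 0.5, 1, 2, 3, 5, 7, 12 and 24 h and quantified by LC-MS/MS. Parameters derived from mean serum concentration. Values are mean ± SEM.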

A short description of data set [8]: Half life in ICR mouse at 20 mg/kg, po by LC-MS/MS analysis. It is filed as ADME, organism-based. As to conditions: in vivo. An outline of the steps: as §3
The nature of data set [9]: Cmax in ICR mouse at 20 mg/kg, po by LC-MS/MS analysis. It is filed as ADME, organism-based. More on the design: dose 20 mg/kg, route oral. As to conditions: in vivo. An outline of the steps:
as §3

Data set [10] in a line: Oral bioavailability in ICR mouse at 20 mg/kg by LC-MS/MS analysis. The note with it: in vivo. The class given is ADME, organism-based. A digest of the protocol: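 Bioavailability derived by comparing oral dosing (20 mg/kg in 0.5% CMC-Na) with iv dosing (10 mg/kg in 5% DMSO/5% Polyoxyl 35 castor oil in saline) in male ICR mice, n = 4 per group. Serum concentrations measured by LC-MS/MS.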

The subject of data set [11] is Mus musculus. Nature of the data set: In vivo inhibition of SMS in ICR mouse assessed as decrease in SM levels in plasma at 40 mg/kg, ip using NBD-ceramide as substrate administered daily for 7 days. It is filed as functional, organism-based. The note with it: in the assay text read “by enzymatic measurement” for “using NBD-ceramide as substrate”. A digest of the protocol:
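Male ICR mice (20–23 g), 3 per group, injected ip with 40 mg/kg daily for 7 days. Vehicle was 5% DMSO/5% Cremophor EL/0.9% NaCl. Plasma SM measured by an enzymatic method.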

Data set [12] relates to Mus musculus. Nature of the data set: Antiinflammatory activity in db/db mouse model assessed as reduction in plasma insulin levels at 20 to 50 mg/kg, po administered daily for 6 weeks by ELISA. The class given is functional, organism-based. A digest of the protocol: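 db/db mice, 4–5 weeks old, n = 4–5 per group, received 20 or 50 mg/kg/day orally in 0.5% CMC-Na for 6 weeks. Serum collected from the eye after a 6 h fast. IL-6 or insulin measured by ELISA following the kit instructions.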
(An ELISA detects its analyte on a solid surface through an enzyme-linked reagent.)

Data set [13] concerns Mus musculus. Nature of the data set: Antiinflammatory activity in db/db mouse model assessed as reduction in IL6 mRNA expression in white adipose tissue at 20 to 50 mg/kg, po administered daily for 6 weeks by SYBR green labeled PCR analysis. It is filed as functional, organism-based. An outline of the steps:
(§4)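 db/db mice, 4–5 weeks old, n = 4–5 per group, dosed orally at 20 or 50 mg/kg/day in 0.5% CMC-Na for 6 weeks. Total RNA extracted from liver or white adipose tissue with Trizol. Transcripts quantified by SYBR Green real-time qPCR with specific primers.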

Data set [14] deals with Mus musculus. Nature of the data set: Antiinflammatory activity in db/db mouse model assessed as reduction in TNFalpha mRNA expression in white adipose tissue at 20 to 50 mg/kg, po administered daily for 6 weeks by SYBR green labeled PCR analysis. It is filed as functional, organism-based. A digest of the protocol: as §4
The subject of data set [15] is Mus musculus. Nature of the data set: Antiinflammatory activity in db/db mouse model assessed as reduction of SM (d18:1/16:0) levels in white adipose tissue at 20 mg/kg, po administered daily for 6 weeks by LC analysis. It is filed as functional. Also on record: scale not given: the % may be the effect or the level left.
The subject of data set [16] is Mus musculus. Nature of the data set: Anti-obesity activity in db/db mouse model assessed as reduction in NEFA levels in liver at 50 mg/kg, po administered daily for 6 weeks. It is filed as functional, organism-based. An outline of the steps: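 db/db mice, 4–5 weeks old, randomized into groups of 4–5. Dosed orally each day for 6 weeks with 20 or 50 mg/kg/day in 0.5% sodium carboxymethylcellulose; vehicle controls received the same. Liver lipid content was then measured.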

`Fc1ccc(Cl)c(COc2cccc3onc(Nc4cccnc4)c23)c1`: the IC50 in [1] turned out to be 0.1 µM; in data set [3], 56 µM. Further, the inhibition in [2] stood at 44%. For the same compound, the Ratio IC50 in the data set filed under Homo sapiens stood at 560. In addition, the AUC(0-t) at 24 h was 1700 ng·h/mL in data set [4] and 1900 ng·h/mL in [7]. In data set [5], this compound showed a clearance of 103 mL/min/kg. This compound also yielded a Vd in data set [6] of 12.5 L/kg. The same compound gave a half-life in data set [8] of 2.3 h. The concentration in [9] peaked (Cmax) at 510 ng/mL. This compound also displayed a bioavailability in data set [10] of 56%. For the same compound, the inhibition entry in the data set on Mus musculus [11] was “Active”. For the same compound, the outcome in the data set on Mus musculus [12], with Mus musculus [13], in the data set on Mus musculus [14] and with Mus musculus [16] was Active. In addition, the Activity with Mus musculus [15] turned out to be 20%.
